Results taken from ChEMBL document CHEMBL1144486, “Synthesis, biological activity and molecular modelling of new trisubstituted 8-azaadenines with high affinity for A1 adenosine receptors” (Eur J Med Chem, 2007).
pKi: −log10 of the molar value.

Assays:
[1] = molecular target: T1, Adenosine receptor A1 (Bos taurus, UniProt P28190); experiment: Displacement of [3H]DPCPX from bovine cerebral cortex adenosine A1 receptor; type: tissue-based
T1 sequence (P28190 whole entry): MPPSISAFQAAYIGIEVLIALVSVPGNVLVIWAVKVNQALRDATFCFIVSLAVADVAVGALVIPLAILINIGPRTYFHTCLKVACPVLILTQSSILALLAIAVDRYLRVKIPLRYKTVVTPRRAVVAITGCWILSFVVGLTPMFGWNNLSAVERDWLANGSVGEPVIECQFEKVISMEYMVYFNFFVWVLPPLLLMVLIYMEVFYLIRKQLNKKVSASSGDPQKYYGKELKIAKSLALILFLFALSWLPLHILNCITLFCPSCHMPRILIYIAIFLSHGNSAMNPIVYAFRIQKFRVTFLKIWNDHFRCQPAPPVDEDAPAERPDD
In short: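 Nonspecific binding defined with CPA. Reaction stopped by dilution with ice-cold 50 mM Tris-HCl, then GF/C filtration and three washes. Bound radioactivity counted by liquid scintillation. Each test repeated until at least three consistent results were obtained and averaged for Ki.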

[2] = molecular target: Adenosine receptor A2a (Homo sapiens) (UniProt P29274); experiment: Displacement of [3H]ZM-241385 from human recombinant adenosine A2A receptor expressed in CHO cells at 1 uM; type: cell-based
Sequence of Adenosine receptor A2a (Homo sapiens) (P29274 whole entry): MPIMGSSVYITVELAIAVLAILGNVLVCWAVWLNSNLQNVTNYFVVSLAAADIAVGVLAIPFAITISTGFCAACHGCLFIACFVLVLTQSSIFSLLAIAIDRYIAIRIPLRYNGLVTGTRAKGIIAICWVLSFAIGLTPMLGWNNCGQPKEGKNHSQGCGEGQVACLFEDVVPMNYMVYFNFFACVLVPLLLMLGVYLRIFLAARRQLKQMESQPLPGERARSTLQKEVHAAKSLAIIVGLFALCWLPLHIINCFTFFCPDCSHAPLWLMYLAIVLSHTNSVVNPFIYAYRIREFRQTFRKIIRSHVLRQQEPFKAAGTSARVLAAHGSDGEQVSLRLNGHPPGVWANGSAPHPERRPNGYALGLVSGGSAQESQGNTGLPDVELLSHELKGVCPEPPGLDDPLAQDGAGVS
In short: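 Membranes from CHO cells expressing recombinant human A2A receptor incubated 120 min at 25 °C with 4 nM [3H]ZM241385 and a single compound concentration, in duplicate, in Tris-HCl buffer. Nonspecific binding defined with NECA. Percent inhibition of specific binding recorded.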

[3] = molecular target: T2, Adenosine receptor A3 (Homo sapiens) (UniProt P0DMS8); experiment: Displacement of [3H]NECA from human recombinant adenosine A3 receptor expressed in CHO cells at 1 uM; type: cell-based
T2 sequence (whole entry): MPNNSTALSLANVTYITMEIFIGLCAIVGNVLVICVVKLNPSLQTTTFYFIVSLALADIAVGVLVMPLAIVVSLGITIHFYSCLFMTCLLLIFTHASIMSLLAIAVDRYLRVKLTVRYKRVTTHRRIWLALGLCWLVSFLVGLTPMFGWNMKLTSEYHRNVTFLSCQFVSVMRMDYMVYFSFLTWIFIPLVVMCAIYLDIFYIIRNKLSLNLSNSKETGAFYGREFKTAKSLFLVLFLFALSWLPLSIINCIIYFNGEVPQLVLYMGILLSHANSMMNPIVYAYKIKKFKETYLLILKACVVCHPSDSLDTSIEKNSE
In short: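 Membranes from CHO cells expressing recombinant human A3 receptor incubated 120 min at 25 °C with 6 nM [3H]NECA and a single compound concentration, in duplicate, in Tris-HCl buffer. Nonspecific binding defined with R-PIA. Percent inhibition of specific binding recorded.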

| SMILES | pKi [1] | inhibition [2] [%] | inhibition [3] [%] |
| --- | --- | --- | --- |
| CNc1nc(-c2ccccc2)nc2c1nnn2Cc1ccccc1 | 6.45 | < 50 | < 50 |
| OCCCNc1nc(-c2ccccc2)nc2c1nnn2Cc1ccccc1Cl | 7.48 | < 50 | < 50 |
| OCCNc1nc(-c2ccccc2)nc2c1nnn2Cc1ccccc1C(F)(F)F |  | < 50 | < 50 |
| OCCCNc1nc(-c2ccccc2)nc2c1nnn2Cc1ccccc1C(F)(F)F | 6.83 | < 50 | < 50 |
| OCCCNc1nc(-c2ccccc2)nc2c1nnn2Cc1ccccc1F | 8.43 | < 50 | < 50 |
| FC(F)(F)c1ccccc1Cn1nnc2c(NC3CCCC3)nc(-c3ccccc3)nc21 | 9.22 | < 50 | < 50 |
| Clc1ccccc1Cn1nnc2c(NC3CCCC3)nc(-c3ccccc3)nc21 | 8.05 | < 50 | < 50 |
| CCNc1nc(-c2ccccc2)nc2c1nnn2Cc1ccccc1C(F)(F)F |  | < 50 | < 50 |
| Fc1ccccc1Cn1nnc2c(NC3CCCC3)nc(-c3ccccc3)nc21 | 8.17 | < 50 | < 50 |
| Clc1ccccc1Cn1nnc2c(NC3CCC3)nc(-c3ccccc3)nc21 | 7.62 | < 50 | < 50 |
| FC(F)(F)c1ccccc1Cn1nnc2c(NC3CC3)nc(-c3ccccc3)nc21 | 8.11 | < 50 | < 50 |
| CCNc1nc(-c2ccccc2)nc2c1nnn2Cc1ccccc1 | 7.04 | < 50 | < 50 |
| CCCCCCNc1nc(-c2ccccc2)nc2c1nnn2Cc1ccccc1 | 7.88 | < 50 | < 50 |
| CCNc1nc(-c2ccccc2)nc2c1nnn2Cc1ccccc1Cl | 6.33 | < 50 | < 50 |
| CCCNc1nc(-c2ccccc2)nc2c1nnn2Cc1ccccc1C(F)(F)F |  | < 50 | < 50 |
| CC(O)CNc1nc(-c2ccccc2)nc2c1nnn2Cc1ccccc1Cl (stereo not given) | 7.49 | < 50 | < 50 |
| CC(O)CNc1nc(-c2ccccc2)nc2c1nnn2Cc1ccccc1 (stereo not given) | 8.12 | < 50 | < 50 |
| OCCNc1nc(-c2ccccc2)nc2c1nnn2Cc1ccccc1Cl | 6.94 | < 50 | < 50 |
| CCNc1nc(-c2ccccc2)nc2c1nnn2Cc1ccccc1F | 7.96 | < 50 | < 50 |
| CC(O)CNc1nc(-c2ccccc2)nc2c1nnn2Cc1ccccc1F (stereo not given) | 8.32 | < 50 | < 50 |
| CC(O)CNc1nc(-c2ccccc2)nc2c1nnn2Cc1ccccc1C(F)(F)F (stereo not given) |  | < 50 | < 50 |
| OCCCNc1nc(-c2ccccc2)nc2c1nnn2Cc1ccccc1 | 7.67 | < 50 | < 50 |
| FC(F)(F)c1ccccc1Cn1nnc2c(NC3CCCCC3)nc(-c3ccccc3)nc21 | 8.17 | < 50 | < 50 |

| SMILES | pKi [1] | inhibition [2] [%] | inhibition [3] [%] |
| --- | --- | --- | --- |
| c1ccc(Cn2nnc3c(NC4CC4)nc(-c4ccccc4)nc32)cc1 | 7.95 | < 50 | < 50 |
| CCCCNc1nc(-c2ccccc2)nc2c1nnn2Cc1ccccc1F | 8.37 | < 50 | < 50 |
| CCCCNc1nc(-c2ccccc2)nc2c1nnn2Cc1ccccc1 | 7.96 | < 50 | < 50 |
| CCCNc1nc(-c2ccccc2)nc2c1nnn2Cc1ccccc1 | 7.43 | < 50 | < 50 |
| CCCCCCNc1nc(-c2ccccc2)nc2c1nnn2Cc1ccccc1F | 7.60 | < 50 | < 50 |
| OCCNc1nc(-c2ccccc2)nc2c1nnn2Cc1ccccc1F | 7.27 | < 50 | < 50 |
| c1ccc(Cn2nnc3c(NC4CCC4)nc(-c4ccccc4)nc32)cc1 | 8.30 | < 50 | < 50 |
| CNc1nc(-c2ccccc2)nc2c1nnn2Cc1ccccc1C(F)(F)F | 7.83 | < 50 | < 50 |
| Fc1ccccc1Cn1nnc2c(NC3CCCCC3)nc(-c3ccccc3)nc21 | 8.94 | < 50 | < 50 |
| CCCCNc1nc(-c2ccccc2)nc2c1nnn2Cc1ccccc1C(F)(F)F | 8.19 | < 50 | < 50 |
| Clc1ccccc1Cn1nnc2c(NC3CC3)nc(-c3ccccc3)nc21 | 7.96 | < 50 | < 50 |
| Clc1ccccc1Cn1nnc2c(NC3CCCCC3)nc(-c3ccccc3)nc21 | 7.47 | < 50 | < 50 |
| c1ccc(Cn2nnc3c(NC4CCCC4)nc(-c4ccccc4)nc32)cc1 | 7.96 | < 50 | < 50 |
| CCCNc1nc(-c2ccccc2)nc2c1nnn2Cc1ccccc1F | 8.49 | < 50 | < 50 |
| OCCNc1nc(-c2ccccc2)nc2c1nnn2Cc1ccccc1 | 7.42 | < 50 | < 50 |
| CCCCCCNc1nc(-c2ccccc2)nc2c1nnn2Cc1ccccc1Cl | 7.51 | < 50 | < 50 |
| CCCCNc1nc(-c2ccccc2)nc2c1nnn2Cc1ccccc1Cl | 7.10 | < 50 | < 50 |
| CNc1nc(-c2ccccc2)nc2c1nnn2Cc1ccccc1Cl | 6.72 | < 50 | < 50 |
| CCCNc1nc(-c2ccccc2)nc2c1nnn2Cc1ccccc1Cl | 7.00 | < 50 | < 50 |
| CNc1nc(-c2ccccc2)nc2c1nnn2Cc1ccccc1F | 7.60 | < 50 | < 50 |
| Fc1ccccc1Cn1nnc2c(NC3CC3)nc(-c3ccccc3)nc21 | 7.82 | < 50 | < 50 |
| CCCCCCNc1nc(-c2ccccc2)nc2c1nnn2Cc1ccccc1C(F)(F)F |  | < 50 | < 50 |
